# According to ChEMBL document CHEMBL2146370, “Newly synthesized bis-benzimidazole derivatives exerting anti-tumor activity through induction of apoptosis and autophagy” (Bioorg Med Chem Lett, 2012):
# Calls of active or inactive are those of the source. The calls are words filed in the database; no cut-off is given here.
# Experiments:
# HL-60 [1] = test: Cell cycle arrest in human HL60 cells assessed as accumulation at sub-G1 phase by PI-based flow cytometry analysis; format: functional; conditions: TDE = time-dependent effect
# How it was run: (§1)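 HL60 cells exposed to 0.5 µM for 24, 48 and 72 h alongside untreated controls. Apoptosis was quantified by flow cytometry as the subG1 fraction.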
# [2] = Cytotoxicity against human PBMC cells assessed as cell viability at 5 uM after 12 hrs by MTT assay; format: cell-based; conditions: read-out: Activity
# How it was run: (§2)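 PBMC from three healthy adult volunteers, seeded at 5 × 10^5 cells/well in 96-well plates; cultured with various doses of test agent for 12, 24, 48 and 72 h; viability read out; n=3, mean ± SD; significance p < 0.05.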
# HL-60 [3] = test: Induction of apoptosis in human HL60 cells assessed as decrease in apoptotic ratio at 0.5 uM after 24 hrs by MDC staining-based fluorescence analysis in presence of 3-MA; format: functional, cell-based
# How it was run: (§3)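 HL60 cells were treated 24 h with 0.5 µM, with or without 1 mM 3-MA added beforehand. MDC-positive (autophagic) ratio and apoptotic ratio were measured by flow cytometry. Mean ± SD, n = 3.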
# HL-60 [4] = test: Induction of autophagy in human HL60 cells assessed as increase in beclin 1 level at 0.5 umol/L by Western blot analysis; format: functional, cell-based; conditions: TDE = time-dependent effect
# How it was run: (§4)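 HL60 cells were treated with 0.5 µmol L-1 over a time course and analysed by Western blot for Beclin-1 and LC3-I to LC3-II conversion, with β-actin as loading control.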
# HL-60 [5] = test: Induction of apoptosis in human HL60 cells assessed as round in cell shape at 0.5 uM after 24 hrs by phase contrast microscopy; format: functional, cell-based
# How it was run: (§5)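 HL60 cells were cultured with 0.5 µM for 24, 48 and 72 h. Morphology was compared with untreated control cells by microscopy.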
# HL-60 [6] = test: Induction of autophagy in human HL60 cells assessed as increase in LC3-II level at 0.5 umol/L by Western blot analysis; format: functional, cell-based; conditions: TDE = time-dependent effect; how it was run: as §4
# HL-60 [7] = test: Induction of apoptosis in human HL60 cells assessed as decrease in number of MDC-positive cells at 0.5 uM after 24 hrs by MDC staining-based fluorescence analysis in presence of 3-MA; format: functional, cell-based; how it was run: as §3
# HeLa = test: Cytotoxicity against human HeLa cells after 72 hrs by MTT assay; format: functional, cell-based
# How it was run: (§6)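 MTT assay in HeLa, HL60 and U937 cancer lines. IC50 in µM is the mean ± SD of three independent experiments. 5-Fluorouracil and paclitaxel served as positive controls.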
# HL-60 [8] = test: Induction of apoptosis in human HL60 cells assessed as round cell with shrunken nuclei at 0.5 uM after 48 hrs by phase contrast microscopy; format: functional, cell-based; how it was run: as §5
# HL-60 [9] = test: Induction of apoptosis in human HL60 cells assessed as nuclear fragmentation by acridine orange staining-based fluorescence microscopy; format: functional, cell-based
# How it was run: (§7)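 HL60 cells were stained with acridine orange and examined under a fluorescence microscope for chromatin condensation and nuclear fragmentation, with control-medium cells as reference.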
# [10] = Cytotoxicity against human PBMC cells assessed as cell viability at 5 uM after 24 hrs by MTT assay; format: cell-based; conditions: read-out: Activity; how it was run: as §2
# HL-60 [11] = test: Induction of apoptosis in human HL60 cells assessed as non-adherent dead cell at 0.5 uM after 48 hrs by phase contrast microscopy; format: functional, cell-based; how it was run: as §5
# HL-60 [12] = test: Induction of autophagy in human HL60 cells at 0.5 umol/L after 48 hrs by MDC staining based flow cytometry (reference value: 2.27 +/- 0.43 %); format: functional
# How it was run: (§8)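 HL60 cells were treated with 0.5 µmol L-1 for 0, 24, 48 or 72 h, stained with MDC, and fluorescence intensity was analysed by flow cytometry.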
# HL-60 [13] = test: Induction of apoptosis in human HL60 cells assessed as fragmentation of nuclei into apoptotic bodies at 0.5 uM after 48 hrs by phase contrast microscopy; format: functional, cell-based; how it was run: as §5
# [14] = Cytotoxicity against human PBMC cells assessed as cell viability at 5 uM after 48 hrs by MTT assay; format: cell-based; conditions: read-out: Activity; how it was run: as §2
# HL-60 [15] = test: Induction of apoptosis in human HL60 cells assessed as retraction of cellular process at 0.5 uM after 24 hrs by phase contrast microscopy; format: functional, cell-based; how it was run: as §5
# HL-60 [16] = test: Cell cycle arrest in human HL60 cells assessed as accumulation at sub-G1 phase after 24 hrs by PI-based flow cytometry analysis ( Rvb = 1.73 +/-0.08 %); format: functional; how it was run: as §1
# HL-60 [17] = test: Induction of apoptosis in human HL60 cells assessed as membrane blebbing at 0.5 uM after 48 hrs by phase contrast microscopy; format: functional, cell-based; how it was run: as §5
# U-937 = test: Cytotoxicity against human U937 cells after 72 hrs by MTT assay; format: functional, cell-based; conditions: U-937, 72 h; how it was run: as §6
# HL-60 [18] = test: Induction of apoptosis in human HL60 cells assessed as chromatin condensation by acridine orange staining-based fluorescence microscopy; format: functional, cell-based; how it was run: as §7
# PBMC = test: Cytotoxicity against human PBMC cells assessed as cell viability at 160 uM after 24 to 72 hrs by MTT assay; format: cell-based
# How it was run: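 PBMC were taken from three healthy adult volunteers and seeded at 5 × 10^5 cells/well. They were cultured 12, 24, 48 and 72 h across a range of concentrations up to 160 µM, with 5-FU for comparison. Viability is mean ± SD, n=3, compared by p < 0.05.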
# HL-60 [19] = test: Cell cycle arrest in human HL60 cells assessed as accumulation at sub-G1 phase after 48 hrs by PI-based flow cytometry analysis ( Rvb = 1.73 +/-0.08 %); format: functional; how it was run: as §1
# HL-60 [20] = test: Induction of autophagy in human HL60 cells at 0.5 umol/L after 24 hrs by MDC staining based flow cytometry (reference value: 2.27 +/- 0.43 %); format: functional; how it was run: as §8
# HL-60 [21] = test: Induction of autophagy in human HL60 cells at 0.5 umol/L after 72 hrs by MDC staining based flow cytometry (reference value: 2.27 +/- 0.43 %); format: functional; how it was run: as §8
# HL-60 [22] = test: Induction of autophagy in human HL60 cells assessed as formation of autophagic vacuoles at 0.5 umol/L by MDC staining-based flow cytometry; format: functional, cell-based; conditions: TDE = time-dependent effect
# How it was run: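 Autophagic vacuoles were labelled with monodansylcadaverine and viewed by fluorescence microscopy. MDC fluorescence intensity was quantified by flow cytometry after 0.5 µmol L-1 treatment.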
# HL-60 [23] = test: Cytotoxicity against human HL60 cells after 72 hrs by MTT assay; format: functional, cell-based; conditions: HL-60, 72 h; how it was run: as §6
# HL-60 [24] = test: Cell cycle arrest in human HL60 cells assessed as accumulation at sub-G1 phase after 72 hrs by PI-based flow cytometry analysis ( Rvb = 1.73 +/-0.08 %); format: functional; how it was run: as §1
# [25] = Cytotoxicity against human PBMC cells assessed as cell viability at 5 uM after 72 hrs by MTT assay; format: cell-based; conditions: read-out: Activity; how it was run: as §2
smiles,measurement,setting,value
COc1ccc(-c2nc3cc(Oc4ccc5[nH]c(-c6ccc(OC)cc6)nc5c4)ccc3[nH]2)cc1,Activity,HL-60 [1],tde
same,"viability at 12 h, 5 µM",[2],98%
same,Activity,HL-60 [3],Active
same,Activity,HL-60 [4],tde
same,Activity,HL-60 [5],Active
same,Activity,HL-60 [6],tde
same,Activity,HL-60 [7],Active
same,IC50,HeLa,4.96 µM
same,Activity,HL-60 [8],Active
same,Activity,HL-60 [9],Active
same,"viability at 24 h, 5 µM",[10],96%
same,Activity,HL-60 [11],Active
same,Activity,HL-60 [12],47.27%
same,Activity,HL-60 [13],Active
same,"viability at 48 h, 5 µM",[14],88%
same,Activity,HL-60 [15],Active
same,Activity,HL-60 [16],13.8%
same,Activity,HL-60 [17],Active
same,IC50,U-937,0.58 µM
same,Activity,HL-60 [18],Active
same,Activity,PBMC,Non-toxic
same,Activity,HL-60 [19],63.02%
same,Activity,HL-60 [20],9.79%
same,Activity,HL-60 [21],89.65%
same,Activity,HL-60 [22],tde
same,IC50,HL-60 [23],0.56 µM
same,Activity,HL-60 [24],89.61%
same,"viability at 72 h, 5 µM",[25],79%
Clc1ccc(-c2nc3cc(Oc4ccc5[nH]c(-c6ccc(Cl)cc6Cl)nc5c4)ccc3[nH]2)c(Cl)c1,IC50,HeLa,17.2 µM
same,IC50,U-937,20.5 µM
same,IC50,HL-60 [23],15.8 µM
COc1cc(OC)cc(-c2nc3cc(Oc4ccc5[nH]c(-c6cc(OC)cc(OC)c6)nc5c4)ccc3[nH]2)c1,IC50,HeLa,8.59 µM
same,IC50,U-937,7.09 µM
same,IC50,HL-60 [23],6.35 µM
c1ccc(-c2nc3cc(Oc4ccc5[nH]c(-c6ccccc6)nc5c4)ccc3[nH]2)cc1,IC50,HeLa,18.4 µM
same,IC50,U-937,17.1 µM
same,IC50,HL-60 [23],16.5 µM
COc1cc(-c2nc3cc(Oc4ccc5[nH]c(-c6ccc(O)c(OC)c6)nc5c4)ccc3[nH]2)ccc1O,IC50,HeLa,10.6 µM
same,IC50,U-937,5.6 µM
same,IC50,HL-60 [23],8.17 µM
COc1cc(-c2nc3cc(Oc4ccc5[nH]c(-c6cc(OC)c(OC)c(OC)c6)nc5c4)ccc3[nH]2)cc(OC)c1OC,IC50,HeLa,9.37 µM
same,IC50,U-937,6.92 µM
same,IC50,HL-60 [23],7.56 µM
CC(=O)O[C@H]1C(=O)[C@@]2(C)[C@H]([C@H](OC(=O)c3ccccc3)[C@]3(O)C[C@H](OC(=O)[C@H](O)[C@@H](NC(=O)c4ccccc4)c4ccccc4)C(C)=C1C3(C)C)[C@]1(OC(C)=O)CO[C@@H]1C[C@@H]2O [PACLITAXEL],IC50,U-937,0.00337 µM
same,IC50,HL-60 [23],0.00282 µM
Fc1ccc(-c2nc3cc(Oc4ccc5[nH]c(-c6ccc(F)cc6)nc5c4)ccc3[nH]2)cc1,IC50,HeLa,22.8 µM
same,IC50,U-937,22.6 µM
same,IC50,HL-60 [23],23.2 µM
CN1CCN(c2ccc3[nH]c(-c4ccc5[nH]c(-c6ccc(O)cc6)nc5c4)nc3c2)CC1 [HOECHST 33258],IC50,HeLa,51.3 µM
same,IC50,U-937,15.4 µM
same,IC50,HL-60 [23],32.4 µM
O=c1[nH]cc(F)c(=O)[nH]1 [FLUOROURACIL],"viability at 12 h, 5 µM",[2],98%
same,IC50,HeLa,0.28 µM
same,"viability at 24 h, 5 µM",[10],94%
same,"viability at 48 h, 5 µM",[14],87%
same,IC50,U-937,1.07 µM
same,IC50,HL-60 [23],0.06 µM
same,"viability at 72 h, 5 µM",[25],76%
Brc1ccc(-c2nc3cc(Oc4ccc5[nH]c(-c6ccc(Br)cc6)nc5c4)ccc3[nH]2)cc1,IC50,HeLa,20.4 µM
same,IC50,U-937,21.7 µM
same,IC50,HL-60 [23],17.2 µM
